Key:
West Nile virus = test: Antiviral activity against West Nile virus infected in BHK-WII RepRen1B cells assessed as inhibition of viral replication at 10 uM after 3 days by luciferase reporter gene assay relative to control; assay type: functional; conditions: 72 h
How it was run: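 Compound (DMSO, 10 μM final) added next day in triplicate; lycorine 1 μM served as control inhibitor. Three days on, live-cell Renilla substrate (1:1000 in phenol-red-free DME, 10% FBS) replaced medium. Luminescence measured; triplicate means compared with DMSO-alone wells.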

[1] = Cytotoxicity against BHK cells infected with West Nile virus replicon assessed as cell viability at 10 uM after 3 days by CellTiter 96 aqueous one solution cell proliferation assay relative to control; assay type: cell-based, Mesocricetus auratus; conditions: hamster, bhk, 72 h, 10 µM
How it was run: (§1)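 WNV replicon BHK cells, about 3 × 10^3/well, plated without antibiotic selection; next day compound in DMSO (10 μM final for screening, or eight serial dilutions), 3 days at 37°C, 5% CO2. Tetrazolium reagent, absorbance 450 nm, triplicate means versus DMSO wells; CC50 = 50% reduction in proliferation; CC50s mean ± SD of two experiments, top dose 200 μM.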

Dengue virus = test: Antiviral activity against Dengue virus infected in BHK pD2-hRucPac-2ATG cells assessed as inhibition of viral replication at 10 uM after 3 days by luciferase reporter gene assay relative to control; assay type: functional; conditions: 72 h
How it was run: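 Renilla luciferase-bearing DENV subgenomic replicon BHK cells, kept on 3 μg/mL puromycin, seeded at 1.5 × 10^3/well without selection. Next day, 10 μM final compound in DMSO added to triplicate wells; MPA 1 μM as control inhibitor. After 3 days, medium swapped for live-cell Renilla substrate (1:1000, phenol-red-free DME, 10% FBS). Luminescence read; triplicate mean compared with DMSO-only wells.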

[2] = Cytotoxicity against BHK cells infected with Dengue virus replicon assessed as cell viability at 10 uM after 3 days by CellTiter 96 aqueous one solution cell proliferation assay relative to control; assay type: cell-based, Mesocricetus auratus; conditions: hamster, bhk, 72 h, 10 µM
How it was run: as §1, with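 “DENV” for “WNV”, “1.5” for “about 3”, “Tetrazolium (MTS-type)” for “Tetrazolium”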

Compound: COc1ccc2cc(-c3cnnn3[C@H]3C[C@H](n4cc(C)c(=O)[nH]c4=O)O[C@@H]3COC(C)=O)ccc2c1
- inhibition at 10 µM (West Nile virus): 5.3%
- Activity [1]: 100%
- inhibition at 10 µM (Dengue virus): 0%
- Activity [2]: 97%

Compound: COc1ccc2cc(-c3cnnn3[C@H]3C[C@H](n4cc(C)c(=O)[nH]c4=O)O[C@@H]3COC3CCCCO3)ccc2c1 (stereo partly drawn)
- inhibition at 10 µM (West Nile virus): 1%
- Activity [1]: 75%
- inhibition at 10 µM (Dengue virus): 21%
- Activity [2]: 92%

Compound: Cc1cn([C@H]2C[C@H](NC(=O)c3c4ccccc4cc4ccccc34)[C@@H](CO)O2)c(=O)[nH]c1=O
- inhibition at 10 µM (West Nile virus): 0%
- Activity [1]: 92%
- inhibition at 10 µM (Dengue virus): 0%
- Activity [2]: 95%

Compound: Cc1cn([C@H]2C[C@H](NC(=O)c3c[nH]c4ccccc34)[C@@H](CO)O2)c(=O)[nH]c1=O
- inhibition at 10 µM (West Nile virus): 0%
- Activity [1]: 97%
- inhibition at 10 µM (Dengue virus): 4.3%
- Activity [2]: 96%

Compound: COc1ccc2cc(C(=O)N[C@H]3C[C@H](n4cc(C)c(=O)[nH]c4=O)O[C@@H]3CO)ccc2c1
- inhibition at 10 µM (West Nile virus): 0%
- Activity [1]: 100%
- inhibition at 10 µM (Dengue virus): 0%
- Activity [2]: 100%

Compound: Cc1cn([C@H]2C[C@H](NC(=O)C(c3ccccc3)(c3ccccc3)c3ccccc3)[C@@H](CO)O2)c(=O)[nH]c1=O
- inhibition at 10 µM (West Nile virus): 0%
- Activity [1]: 95%
- inhibition at 10 µM (Dengue virus): 16%
- Activity [2]: 94%

Compound: Cc1cn([C@H]2C[C@H](n3nncc3-c3ccc(Oc4ccccc4)cc3)[C@@H](CO)O2)c(=O)[nH]c1=O
- inhibition at 10 µM (West Nile virus): 9%
- Activity [1]: 99%
- inhibition at 10 µM (Dengue virus): 0%
- Activity [2]: 100%

Compound: Cc1cn([C@H]2C[C@H](N3C(=O)CSC3c3ccccc3)[C@@H](CO)O2)c(=O)[nH]c1=O (mixture of isomers)
- inhibition at 10 µM (West Nile virus): 0%
- Activity [1]: 99%
- inhibition at 10 µM (Dengue virus): 0%
- Activity [2]: 100%

Compound: Cc1cn([C@H]2C[C@H](n3nncc3-c3cccc4ccccc34)[C@@H](CO)O2)c(=O)[nH]c1=O
- inhibition at 10 µM (West Nile virus): 3.3%
- Activity [1]: 100%
- inhibition at 10 µM (Dengue virus): 0%
- Activity [2]: 90%

Compound: Cc1cn([C@H]2C[C@H](NC(=O)c3ccc4ccccc4c3)[C@@H](CO)O2)c(=O)[nH]c1=O
- inhibition at 10 µM (West Nile virus): 0%
- Activity [1]: 92%
- inhibition at 10 µM (Dengue virus): 45%
- Activity [2]: 97%

Compound: Cc1cn([C@H]2C[C@H](n3nncc3-c3ccc(-c4ccccc4)cc3)[C@@H](CO)O2)c(=O)[nH]c1=O
- inhibition at 10 µM (West Nile virus): 23%
- Activity [1]: 100%
- inhibition at 10 µM (Dengue virus): 2.3%
- Activity [2]: 92%

Compound: COc1ccc2cc(-c3cnnn3[C@H]3C[C@H](n4cc(C)c(=O)[nH]c4=O)O[C@@H]3CO)ccc2c1
- inhibition at 10 µM (West Nile virus): 7.4%
- Activity [1]: 100%
- inhibition at 10 µM (Dengue virus): 0%
- Activity [2]: 100%

Compound: Cc1cn([C@H]2C[C@H](N3C(=O)CSC3c3c4ccccc4cc4ccccc34)[C@@H](CO)O2)c(=O)[nH]c1=O (mixture of isomers)
- inhibition at 10 µM (West Nile virus): 12%
- Activity [1]: 100%
- inhibition at 10 µM (Dengue virus): 0%
- Activity [2]: 96%

Compound: COc1ccc(C(OC[C@H]2O[C@@H](n3cc(C)c(=O)[nH]c3=O)C[C@@H]2n2nncc2-c2ccc3cc(OC)ccc3c2)(c2ccccc2)c2ccc(OC)cc2)cc1
- inhibition at 10 µM (West Nile virus): 23%
- Activity [1]: 93%
- inhibition at 10 µM (Dengue virus): 46%
- Activity [2]: 93%

Compound: Cc1cn([C@H]2C[C@H](n3nncc3C3CCCCC3)[C@@H](CO)O2)c(=O)[nH]c1=O
- inhibition at 10 µM (West Nile virus): 0%
- Activity [1]: 100%
- inhibition at 10 µM (Dengue virus): 10%
- Activity [2]: 100%

Compound: CCOCOC[C@H]1O[C@@H](n2cc(C)c(=O)[nH]c2=O)C[C@@H]1n1nncc1-c1ccc2cc(OC)ccc2c1
- inhibition at 10 µM (West Nile virus): 0%
- Activity [1]: 89%
- inhibition at 10 µM (Dengue virus): 13%
- Activity [2]: 95%

Compound: Cc1cn([C@H]2C[C@H](n3nncc3COc3ccccc3)[C@@H](CO)O2)c(=O)[nH]c1=O
- inhibition at 10 µM (West Nile virus): 0%
- Activity [1]: 96%
- inhibition at 10 µM (Dengue virus): 0%
- Activity [2]: 100%

— ChEMBL document CHEMBL3576816, “5'-Silylated 3'-1,2,3-triazolyl Thymidine Analogues as Inhibitors of West Nile Virus and Dengue Virus” (J Med Chem, 2015)
